# Screens (PubChem)
# procasp7 counter: counter-screen: procaspase-7 (human) activation | activation, % at 8.5 µM | P55210 | actives 0.093% (n = 330,000) | recombinant procaspase-7, Ac-DEVD-pNA absorbance 405 nm; D23A/D198A/D206A triple mutant, cannot self-cleave; scale: DMSO 0, 5 µM enzyme 100;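 active means percent activation above the screen-wide mean plus 3 SD, cut at about 25% in these data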
# Target sequence (P55210 whole entry D23A/D198A/D206A): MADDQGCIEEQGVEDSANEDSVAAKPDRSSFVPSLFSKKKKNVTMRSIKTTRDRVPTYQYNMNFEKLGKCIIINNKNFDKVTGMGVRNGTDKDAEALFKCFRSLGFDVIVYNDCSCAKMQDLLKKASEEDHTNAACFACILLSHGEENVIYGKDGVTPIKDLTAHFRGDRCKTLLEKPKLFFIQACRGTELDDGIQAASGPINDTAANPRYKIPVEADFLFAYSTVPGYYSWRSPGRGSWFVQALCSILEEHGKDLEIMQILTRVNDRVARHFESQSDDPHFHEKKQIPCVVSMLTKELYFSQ
#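 Detection: p-Nitroaniline absorbance at 405 nm, read at 0 and 120 min; system: Uncleavable procaspase-7 mutant enzyme; evaluation: % activation from two-timepoint absorbance difference, scaled to controls; times: 1 h enzyme–compound preincubation and 2 h substrate reaction, both 25 °C; buffer or medium: Zinc-free HEPES pH 7.4 with 300 mM NaCl, 0.01% Triton X-100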
# proCasp3 act: activators of human procaspase-3; recombinant procaspase-3 D3A, Ac-DEVD-pNA absorbance 405 nm; AID 463141; activation, % at 8.5 µM; actives 0.11% (n = 330,000); P42574;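 active means activation above the mean of all tested compounds plus 3 SD, cut at about 21% in these data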;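 further: 0% = DMSO alone and 100% = DMSO wells spiked with extra 5 µM PC-3 D3A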
# Target sequence (P42574 whole entry D9A/D28A/D175A): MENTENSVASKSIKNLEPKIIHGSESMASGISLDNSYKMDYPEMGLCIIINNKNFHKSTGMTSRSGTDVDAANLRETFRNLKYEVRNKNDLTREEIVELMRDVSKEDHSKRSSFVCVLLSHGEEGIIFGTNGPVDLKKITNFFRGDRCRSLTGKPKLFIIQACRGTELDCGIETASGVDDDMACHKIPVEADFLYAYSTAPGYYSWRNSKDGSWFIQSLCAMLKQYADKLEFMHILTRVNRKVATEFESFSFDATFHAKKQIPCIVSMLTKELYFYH
#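 Assay system: Autoprocessing-dead procaspase-3 D3A mutant enzyme; also added: Ac-DEVD-pNA; doses: one concentration, 8.5 µM nominal, 0.8% DMSO; times: 1 h compound preincubation, 2 h substrate hydrolysis at 25 °C; technique: 405 nm absorbance of p-nitroaniline, reads at 0 and 120 min; measure: % activation between DMSO and enzyme-spiked controls; repeats: single replicate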
# sPLA2-III inh: Inhibits HGIII-sPLA2 liposome hydrolysis, primary screen; Q9NZ20; QFRET BODIPY PC-A2 liposome hydrolysis, fluorescence; inhibition, % at 12.2 µM; actives 0.56% (n = 370,000);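 active means inhibition above mean plus 3 SD of compounds lying within the high and low control bounds, cut at about 19% in these data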;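 further: 0% = median of test compound wells and 100% = no enzyme DMSO wells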
# PLC-beta3 inh: inhibitors of human phospholipase C beta3; inhibition, % at 12.2 µM; AID 720704; actives 0.18% (n = 370,000); Purified PLC-beta3, fluorogenic substrate, fluorescence;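 further: 0% = median of compound wells on plate and 100% = full blocker control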
# PLC-gamma1 inh: blocks human PLC-gamma1 enzyme activity. purified PLC-gamma1, fluorogenic substrate, fluorescence. inhibition, % at 12.2 µM. actives 0.84% (n = 370,000). AID 720700; in the data active means inhibition above about 9.5%
# PLCgamma1 ctr: PLC-gamma1 inhibition, counter-screen for PLC-beta3 hits. shares compounds with PLC-gamma1 inh. purified PLC-gamma1, fluorogenic substrate, fluorescence. inhibition, % at 12.3 µM. actives 3.1% (n = 3,300); in the data active means inhibition above about 9.5%
# PLCb3 confirm: confirmation of human PLC-beta3 inhibitors; shares compounds with PLC-gamma1 inh; purified PLC-beta3, fluorogenic substrate fluorescence; inhibition, % at 12.3 µM; actives 1% (n = 3,300); AID 743261
# * hit, by the source's call; i = inactive; x = no result shown; ! = not confirmed by another sample. Hits are enriched below; roughly 1.6% of the tested compounds scored in any of these assays. Unless noted, no stated cut-off is given here; in the data, active means inhibition above about 11%; inactive means the rest.
SMILES,procasp7 counter,proCasp3 act,sPLA2-III inh,PLC-beta3 inh,PLC-gamma1 inh,PLCgamma1 ctr,PLCb3 confirm
Cc1cccc(S(=O)(=O)N(C)C[C@H]2OCc3cnnn3CCCC(=O)N([C@H](C)CO)C[C@H]2C)c1,x,x,2,5,0,x,x
CCOc1ccc(/C=C/C(=O)Nc2ccc(OC)cc2[N+](=O)[O-])cc1,7,-11,7,11*,7,-24,-21
COc1ccc(S[C@@H](CCN2CC[C@H](C)CCC2=O)c2ccccc2)cc1,11,4,-9,7,9.7*,-6,-3
O=C1OCC2=C1C(c1ccc(Cl)cc1)CC(=O)N2c1ccc(F)cc1 (stereo unspecified),-2,-2,-4,-4,-1,x,x
S=C(NCc1ccco1)Nc1cc(-c2ccccc2)[nH]n1,-34,-27,2,-6,9.6*,-5,-5
Cc1cc(C(=O)NCC2CCCCC2)ccc1[N+](=O)[O-],3,4,1,1,11*,-6,-1
NC(=O)CC(NC(=O)Cc1cccc2ccccc12)c1ccc(N2CCCCCC2)c([N+](=O)[O-])c1 (stereo unspecified),5,-1,-20,13*,14*,10*,-3
CC1CCC(NC(=O)CN2C(=O)c3ccccc3S2(=O)=O)CC1 (stereo unspecified),4,10,3,-1,12*,-2,1
COc1ccccc1N1CCN(C(=O)c2cc3c(s2)-c2ccccc2OC3)CC1,6,4,-5,-170,-142,x,x
COc1ccc(N(CC(=O)Nc2cc(Cl)ccc2C)S(=O)(=O)c2c(C)n[nH]c2C)cc1,4,0,3,-3,13*,3,4
O=C1Nc2ccccc2C1=Nc1ccc2[nH]c3ccccc3c2c1,x,x,12,-220,-160,x,x
CN=C1SC(CC(=O)NCCc2ccc(OC)c(OC)c2)C(=O)N1C (stereo unspecified),-33,-26,-1,13*!,11*!,9.5*,6
CC1=[N+]([O-])C(C)(C)CC(C)(C)c2ccccc21,-2,2,2,12*,3,-5,-5
CCOC(=O)C(NC(C)=O)C(=O)Nc1c(C)cccc1C (stereo unspecified),0,-1,0,0,0,x,x
O=C(CSc1ccc2nnc(CCNC(=O)c3ccc(F)cc3)n2n1)NCc1ccco1,-14,-6,11,-5,14*,-3,-1
O=c1cc2oc3cc(O)c(O)cc3c(-c3ccccc3[N+](=O)[O-])c-2cc1O,0,5,18,9,13*,17*,9
COc1ccc(NC(=O)Cc2ccc(C)cc2)c([N+](=O)[O-])c1,1,5,8,14*,8,-3,6
O=C(c1cccs1)N1CCN(C(=O)c2cn(-c3ccccc3)nc2-c2ccccc2)CC1,3,-5,-17,12*,1,-4,-1
COc1cccc(CNC(=S)Nc2ccc3c(c2)c(=O)n(C)n3Cc2ccccc2)c1,x,x,-6,-200,-161,x,x
CCOC(=O)C1CCN(C(=O)c2cc(C)n(C(C)(C)C)n2)CC1,3,6,0,-3,11*,-2,0
Cc1cnc(NC(=O)c2ccncc2)s1,5,-2,11,-5,11*,-5,-2
Cc1ccc(C)c(Cn2c(C(C)O)nc3ccccc32)c1 (stereo unspecified),2,-5,-5,2,11*,-1,3
CCNC(=S)N1CCN(S(=O)(=O)c2cccc(C(F)(F)F)c2)CC1,-3,3,8,1,1,x,x
CC(O)c1nc2ccccc2n1Cc1ccccc1 (stereo unspecified),4,1,-5,-1,1,x,x
CCN(CC(=O)NC1CCS(=O)(=O)C1)C(=O)C(c1ccccc1)c1ccccc1 (stereo unspecified),-2,-4,10,1,12*,-2,0
SMILES,procasp7 counter,proCasp3 act,sPLA2-III inh,PLC-beta3 inh,PLC-gamma1 inh,PLCgamma1 ctr,PLCb3 confirm
Cc1ccc2nsnc2c1S(=O)(=O)NCCc1c(C)[nH]c2ccc(F)cc12,-1,5,-30,8,10*,-1,-3
CCc1cc2c(COC(=O)CCNS(=O)(=O)c3cccc(C(F)(F)F)c3)cc(=O)oc2cc1O,15,6,-42,i,i,x,x
COc1ccc(-c2nc3c(C)cc(Br)cn3c2CC2CCCCC2)cc1OC,x,x,0,-17,-10,x,x
Cc1ccc(-c2nnn3c2nc(NCCc2ccc(S(N)(=O)=O)cc2)c2ccccc23)cc1,-2,4,0,-81,-59,x,x
C/C=C/C(=O)OCC(=O)Nc1ccccc1Br,9,1,5,0,9.6*,-6,-1
CC1(C)CC2(OC2c2ccccc2)C(=O)c2ccccc21 (stereo unspecified),x,x,0,-3,1,x,x
CCc1nc2sc3c(c2c(=O)n1N)CCC3,1,0,8,1,11*,-3,-3
CCC(=O)N1CCCC1(C)C(=O)Nc1ccc2scnc2c1 (stereo unspecified),x,x,5,8,12*,-2,-14
CCOC(=O)CNC(=O)Cc1ccc(Cl)cc1,-2,5,0,-3,10*,-4,0
O=C(c1cc(-c2ccc(Cl)cc2)n[nH]1)N1CCc2ccccc2C1,6,1,4,-10,4,x,x
Cc1ccnc(NC(=O)c2ccc(Cl)c(NC(=O)C(C)Oc3ccccc3)c2)c1 (stereo unspecified),0,4,9,5,9.9*,-5,-4
CCN(Cc1cccs1)C(=O)CN1C(=O)NC(c2ccccc2)(c2ccccc2)C1=O,-2,0,-6,6,1,x,x
CCOC(=O)N1CCN(S(=O)(=O)c2ccc(F)c(C(=O)Nc3ccc(C)c(Cl)c3)c2)CC1,3,3,-38,4,2,x,x
CC(C)(C)C(=O)CSc1nccc(=O)[nH]1,-4,-2,5,-19,10*,-2,-3
O=C(Nc1nccs1)c1ncc(Cl)c(Cl)c1Cl,-1,9,1,1,-2,x,x
O=C(COC(=O)c1ccc(CO)cc1)Nc1ccc(OC(F)F)cc1,-1,5,1,2,4,x,x
CCCCN(C(=O)C1CC1)C1CCS(=O)(=O)C1 (stereo unspecified),3,-3,7,-7,4,x,x
CCNc1ccc(S(=O)(=O)N2CCOCC2)cc1NCC(=O)Nc1cccc(Br)c1,x,x,-10,-4,-4,x,x
COc1cccc(CNC(=O)[C@@H]2CCCN2C(=O)[C@@H]2CCCN2C(=O)c2ccc(Cl)cc2)c1,x,x,4,1,0,x,x
CC1(c2nc3ccccc3[nH]2)CCC(=O)N1Cc1ccc(F)cc1 (stereo unspecified),x,x,9,0,-1,x,x
